{"data": "Measurements from different studies", "target": "Serine/threonine-protein kinase Nek2 (NEK2, Homo sapiens, UniProt P51955)", "Sequence (P51955 1-445, as in one of the studies)": "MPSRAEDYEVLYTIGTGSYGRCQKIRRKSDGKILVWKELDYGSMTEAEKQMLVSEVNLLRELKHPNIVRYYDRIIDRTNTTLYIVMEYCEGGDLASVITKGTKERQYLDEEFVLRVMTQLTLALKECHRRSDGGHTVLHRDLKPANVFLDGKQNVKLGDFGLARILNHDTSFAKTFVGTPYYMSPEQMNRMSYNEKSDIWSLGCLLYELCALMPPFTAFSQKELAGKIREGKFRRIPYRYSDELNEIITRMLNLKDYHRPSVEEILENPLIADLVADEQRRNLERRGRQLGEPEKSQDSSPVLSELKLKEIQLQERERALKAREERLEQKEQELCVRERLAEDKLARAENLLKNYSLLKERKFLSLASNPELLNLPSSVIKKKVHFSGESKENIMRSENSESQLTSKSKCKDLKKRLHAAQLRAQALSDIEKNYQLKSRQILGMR", "note": "Compare with care: the assays were run in different laboratories."}
{"SMILES": "C=CC(=O)N1CCC(C(=O)NCC(=O)N2CCN(c3nc(-c4cnc(N)nc4C(F)F)nc(N4CCOCC4)n3)CC2)CC1", "read-out": "binding", "technique": "competition with immobilised ligand", "concentration": "1 µM", "remaining binding": "95%"}
{"SMILES": "C[C@H]1CCN(c2nccc(-c3cnn4ncccc34)n2)C1", "read-out": "binding", "concentration": "1 µM", "remaining binding": "90%"}
{"SMILES": "NS(=O)(=O)c1cc(NC(=O)C2(c3ccccc3Cl)CC2)ccc1Oc1cccc(Cl)c1", "read-out": "cell-free assay", "technique": "competition with immobilised ligand", "concentration": "1 µM", "remaining binding": "86%"}
{"SMILES": "O=C(c1ccc(Nc2ncc(Cl)c(-c3ccc(Cl)s3)n2)cc1)N1CCC(N2CCCC2)CC1", "read-out": "binding", "technique": "competition with immobilised ligand", "concentration": "1 µM", "remaining binding": "65%"}
{"SMILES": "O=C(Nc1c[nH]nc1C(=O)NC1CCNCC1)c1cc(F)cc(F)c1", "read-out": "binding", "technique": "competition with immobilised ligand", "concentration": "1 µM", "remaining binding": "93%"}
{"SMILES": "O=C(Nc1cccnn1)N1CC(C/C=C/c2cncc(Oc3ccc(C(F)(F)F)cn3)n2)C1", "read-out": "cell-free assay", "technique": "competition with immobilised ligand", "concentration": "1 µM", "remaining binding": "100%"}
{"SMILES": "COc1ncc2cc3ccccc3nc2c1C#N", "read-out": "cell-free assay", "technique": "competition with immobilised ligand", "concentration": "5 µM", "remaining binding": "85%"}
{"SMILES": "O=C(NCCCN1CCOCC1)c1ccc(Nc2ncc(Cl)c(-c3ccc(Cl)s3)n2)cc1", "read-out": "binding", "technique": "competition with immobilised ligand", "concentration": "1 µM", "remaining binding": "75%"}
{"SMILES": "CNC(=O)Nc1ccc2c(c1)[C@@]1(CC2)OC(=O)N(CC(=O)N(Cc2ccc(F)cc2)[C@@H](C)C(F)(F)F)C1=O", "read-out": "cell-free assay", "technique": "competition with immobilised ligand", "concentration": "1 µM", "remaining binding": "100%"}
{"SMILES": "O=C(NCCCN1CCOCC1)c1ccc(Nc2nccc(-c3cc4ccccc4s3)n2)cc1", "read-out": "binding", "technique": "competition with immobilised ligand", "concentration": "1 µM", "remaining binding": "94%"}
{"SMILES": "CN(CCCC(F)(F)F)c1nccc(-c2cnn3ncccc23)n1", "read-out": "binding", "concentration": "1 µM", "remaining binding": "100%"}
{"SMILES": "CCCCN(CCCC)C(=O)CN1C[C@@H](c2cc(OC)c3c(c2)OCO3)[C@H](C(=O)O)[C@H]1CC(C)(C)CCC", "read-out": "cell-free assay", "technique": "competition with immobilised ligand", "concentration": "1 µM", "remaining binding": "98.7%"}
{"SMILES": "N[C@@H]1CCN(c2nccc(-c3cnn4ncccc34)n2)C1", "read-out": "binding", "concentration": "1 µM", "remaining binding": "100%"}
{"SMILES": "Cn1nc(C(F)(F)F)cc1-c1cnc(N2CCc3cc(S(=O)(=O)Nc4c(F)cc(Cl)cc4F)cc(N4CCCC4=O)c32)nc1", "read-out": "cell-free assay", "technique": "competition with immobilised ligand", "concentration": "1 µM", "remaining binding": "100%"}
{"SMILES": "COc1cnc(Nc2cccc(S(N)(=O)=O)c2)nc1N1CCN(c2ccccc2)C(=O)C1", "read-out": "binding", "technique": "competition with immobilised ligand", "concentration": "1 µM", "remaining binding": "98%"}
{"SMILES": "CN(C)c1nccc(-c2cnc3ncccn23)n1", "read-out": "binding", "concentration": "1 µM", "remaining binding": "93%"}
{"SMILES": "Cn1cc(Cl)c2c(Oc3c(F)cc(Nc4cc(Cl)nc(N)n4)cc3F)ccnc21", "read-out": "cell-free assay", "technique": "competition with immobilised ligand", "concentration": "0.1 µM", "remaining binding": "100%"}
{"SMILES": "CCN1CCN(Cc2ccc(C(=O)Nc3ccc(C)c(Oc4ccc5c(c4)CC(=O)N5)c3)cc2C(F)(F)F)CC1", "read-out": "binding", "technique": "competition with immobilised ligand", "concentration": "1 µM", "remaining binding": "100%"}
{"SMILES": "CNC(=O)[C@@H]1CC[C@@H](n2c(-c3ccc4cnccc4c3)nc3ccc(C(=O)NCc4cccc(C(N)=O)c4)cc32)C1", "read-out": "binding", "technique": "competition with immobilised ligand", "concentration": "1 µM", "remaining binding": "97%"}
{"SMILES": "CC1CCCN1c1nccc(-c2cnn3ncccc23)n1 (centres unmarked)", "read-out": "binding", "concentration": "1 µM", "remaining binding": "100%"}
